The values below come from PubChem BioAssay AID540324 (Johns Hopkins Ion Channel Center, 2011).

Unmarked numbers belong to inactive results.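 Rule for the calls: active = maximum inhibition above 30% at any tested concentration, with a dose response curve fitted; inactive = no inhibition at any dose or no dose response curve.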

The nature of this test: thallium flux inhibition in parental HEK293 cells, SAR follow-up, counter-screen for KCNK9 inhibitor project, cell-based, FluxOR thallium flux, concentration-response, set 2 (AID 540324). Particulars: FluxOR fluorescence ratio; series mostly up to 30 µM; flux ratio, lower = inhibition: at the top concentration. The essentials:
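Also added: K+/Tl+ sulfate stimulus, 5x stock; system: parental HEK293 cells; times: dye loading 90 min at room temperature in dark, compound exposure 20 min; replicates: at least duplicate; doses: 10 concentrations; technique: FluxOR thallium-flux fluorescence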
Background: Counterscreens check selectivity or assay interference.
`Cc1cccc(S(=O)(=O)Nc2cccc(NC(=O)c3ccccc3)c2)c1`: the “flux ratio, lower = inhibition” value is 0.165.
As for `O=C(Nc1cccc(NC(=O)c2ccco2)c1)c1ccccc1`, the figure is 0.189; as for `CCOc1ccccc1C(=O)Nc1cccc(NC(=O)c2cccc(C)c2)c1`, 0.15.
Consider `Cc1ccccc1C(=O)Nc1cccc(NC(=O)c2ccccc2)c1`, for which the “flux ratio, lower = inhibition” value is 0.152.
As for `CCOc1ccccc1NC(=O)c1cccc(NC(=O)C2CCCCC2)c1`, the figure is 0.149.
As for `Cc1cccc(C(=O)Nc2cccc(NC(=O)c3ccccc3Cl)c2)c1`, the figure is 0.163; as for `Cc1cccc(C(=O)Nc2cccc(NC(=O)c3ccccc3OCC(C)C)c2)c1`, 0.117; as for `O=C(Nc1cccc(NC(=O)c2ccsc2)c1)c1ccccc1`, 0.179.
As for `Cc1cccc(C(=O)Nc2cccc(NC(=O)c3cccc(C(F)(F)F)c3)c2)c1`, the “flux ratio, lower = inhibition” value was 0.185.
The figure for `CCOc1ccccc1NC(=O)c1cccc(NC(=O)c2ccccc2Cl)c1` is 0.121.
Take `O=C(Nc1cccc(NC(=O)c2ccc(Cl)cc2)c1)c1ccccc1`: the “flux ratio, lower = inhibition” value was 0.215.
In the case of `CCOc1ccccc1NC(=O)c1cccc(NC(=O)C2CCCC2)c1`, the “flux ratio, lower = inhibition” value was 0.16.
The figure for `Cc1cccc(C(=O)Nc2cccc(NC(=O)C3CCCCC3)c2)c1` is 0.17; for `Cc1ccc(C(=O)Nc2cccc(NC(=O)c3ccccc3)c2)cc1` it is 0.192; for `Cc1ccccc1-c1n[nH]c(=S)n1C(C)C1CC2CCC1C2` (stereo not drawn) it is 0.377.
As for `CC(C1CC2CCC1C2)n1c(-c2ccccc2)n[nH]c1=S` (stereo not drawn), the figure is 0.379; as for `COc1ccc(C(=O)Nc2cccc(NC(=O)c3cccc(C)c3)c2)cc1`, 0.18; as for `CCOc1ccccc1NC(=O)c1cccc(NC(=O)c2ccccc2C(F)(F)F)c1`, 0.17.
